Reference: article PMC3640569 (Food biophysics, 2012)
In brackets after ≈: the same amount, converted by molar mass. Several values for one entry are separate records, joined by “and”; a condition that tells them apart may be missing. Equal values may be shown once. Entries after “also recorded” stand apart in the source; their conditions may differ. One block for each compound: values may come before it.

Key:
[1] = rat, 2 to 9 mg per day in a 71 kcal per day diet; cited from earlier work
[2] = Organic phase solubility of PMF; type: physicochemical
How it was run: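 Thermal quenching: weighed PMF was stirred into MCT or LCT (corn oil) for 1 h at 90–100 °C, cooled to 25 °C and held up to 72 h. Crystals were inspected visually and by optical microscopy. Saturation concentration was the mean of four measurements at the highest PMF loadings.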

Theoretical prediction = assay: Theoretical prediction
How it was run: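 Calculated, not measured: maximum PMF dissolvable in the oil-water system at equilibrium was derived with a mass-balance equation (Eq. 1). Inputs were the masses of solute, oil and water and the experimentally measured saturation concentrations of PMF in each carrier oil (thermal quenching) and in buffer (solvent injection), assuming oil-water partitioning.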

[3] = cited from earlier work
[4] = Encapsulation of PMF in oil-in-water nanoemulsions; type: physicochemical
How it was run: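 Oil phase was 1 wt% PMF dissolved in MCT at 90–100 °C. Aqueous phase was 2 wt% Tween 20 in 5 mM phosphate, pH 7.0. Both were kept above 50 °C, blended 2 min, then given five microfluidizer passes at 12,000 psi. Oil content was 2.5–20 % at a PMF:oil ratio of 1:100 (initial 0.56–5.6 mM). After storage, dispersed and total PMF (remixed sample) were measured by UV-vis at 330 nm.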

[5] = Aqueous phase solubility of PMF; type: physicochemical
How it was run: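 Solvent injection: 1 % PMF in DMSO was injected into aqueous solutions of water-soluble polymers (0–5 %) or polymer-free buffer, giving a final 56 µM PMF. Mixtures were stirred at 120 rpm for 72 h at 25 °C, then centrifuged (4000 rpm, 15 min) to remove crystals. Supernatant PMF was read by UV-vis at 330 nm against a calibration curve. Runs were done in duplicate or triplicate and reported as mean ± SD.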

[6] = Solubility of PMF in simulated small intestinal fluids; type: physicochemical; conditions: 0.05 % PVA or HPMC in SSIF
How it was run: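 PMF in DMSO was mixed with buffer, fasted SSIF or fed SSIF (150 mM NaCl, 10 mM CaCl₂, 15 mg/mL bile, 2.4 mg/mL lipase), with or without 0.05 % PVA or HPMC. Samples were stirred constantly for 72 h at 37 °C and centrifuged to remove crystals. Soluble PMF in the supernatant was measured by UV-vis at 330 nm.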

[7] = Oil-water partition coefficient estimated from saturation concentrations; type: physicochemical
In vitro digestion model = type: in vitro ADME; conditions: 20 wt% MCT nanoemulsion, 2.8 mM PMF, Fa-SSIF
How it was run: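 A nanoemulsion (20 wt% MCT, 2 wt% Tween 20, 2.8 mM PMF) was added to fasted SSIF (100 mM NaCl, 5 mM CaCl₂, 5 mg/mL bile extract, 0.6 mg/mL lipase, 5 mM phosphate). It was equilibrated 10 min to 37 °C at pH 7.00, and lipolysis was started with pancreatic extract. pH was held by pH-stat with 2 M NaOH. Timed samples were stopped with 4-BBBA and centrifuged (4000 rpm, 30 min, RT). The supernatant micelle phase was diluted 1:10 in DMSO and read at 330 nm. Done in triplicate.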

SMILES: COc1ccc(-c2cc(=O)c3c(OC)c(OC)c(OC)c(OC)c3o2)cc1OC [nobiletin]
anti-carcinogenic effect [1]: significant anti-carcinogenic effect

saturation concentration in the oil phase (CSO*) ([2]; LCT): around 1.55 mg/mL
saturation concentration in the oil phase (CSO*) ([2]; LCT (corn oil), 25 °C, 72 h storage): 4.2 mM and 4.2 ± 0.4 mM
saturation concentration in the oil phase (CSO*) ([2]; MCT): ~2.2 mg/mL
solubility at 72 h ([2]; oil phases (LCT, MCT), 25 °C, oil or lipid, thermodynamic from solid): 4 to 6 mM (≈ 1430 to 2150 µg/mL)
soluble PMF at saturation predicted using Eq. 1 (Theoretical prediction; 2.5 % fat MCT nanoemulsion): 0.15 mM
soluble PMF at saturation predicted using Eq. 1 (Theoretical prediction; 5 % fat MCT nanoemulsion): 0.31 mM
soluble PMF at saturation predicted using Eq. 1 (Theoretical prediction; 10 % fat MCT nanoemulsion): 0.61 mM
soluble PMF at saturation predicted using Eq. 1 (Theoretical prediction; 20 % fat MCT nanoemulsion): 1.22 mM
saturation concentration calculated using Eq. 1 (Theoretical prediction; 20 wt% LCT nanoemulsion): 0.84 mM
encapsulation efficiency ([4]; 2.5 % fat (MCT), 20 days storage): 21%
encapsulated PMF in nanoemulsion ([4]; 2.5 % fat (MCT), initial 0.56 mM PMF, 20 days storage): ≈ 0.12 mM
encapsulation efficiency ([4]; 5 % fat (MCT), 20 days storage): 21%
encapsulated PMF in nanoemulsion ([4]; 5 % fat (MCT), initial 1.4 mM PMF, 20 days storage): ~0.29 mM
encapsulation efficiency ([4]; 10 % fat (MCT), 20 days storage): 20%
encapsulated PMF in nanoemulsion ([4]; 10 % fat (MCT), initial 2.8 mM PMF, 20 days storage): ~0.55 mM
encapsulation efficiency ([4]; 20 % fat (MCT), 20 days storage): 42%
encapsulated PMF in nanoemulsion ([4]; 20 % fat (MCT), initial 5.6 mM PMF, 20 days storage): ~2.33 mM
encapsulation efficiency ([4]; 20 wt% LCT, initial PMF 5.6 mM, 72 h): around 48%
encapsulation efficiency ([4]; 20 wt% MCT, initial PMF 5.6 mM, 72 h): ~69%
encapsulation efficiency ([4]; 20 wt% oil (LCT or MCT), initial PMF 0.56, 1.4 and 2.8 mM, 72 h): 75 to 100%
PMF solubilized per 100 g of solution ([5]; 0.5 % HPMC aqueous phase): about 0.36 mg per 100 g
increase in PMF concentration in aqueous phase by water-soluble polymers ([5]; certain types and amounts of polymer (HPMC, PVA)): ~10 fold
saturation concentration in water / buffer solution ([5]; no polymer, 25 °C, 72 h): 0.93 µM and ≈ 0.93 µM
solubility kinetic at 72 h ([5]; pure buffer solution, 25 °C, aqueous buffer, kinetic from dmso stock): 0.33 µg/mL (≈ 0.921 µM)
effect of water-soluble polymers on solubility in SSIFs [6]: little influence
oil-water partition coefficient KOW (=CSO*/CSW*) ([7]; LCT / buffer): about 4,520
oil-water partition coefficient KOW (=CSO*/CSW*) ([7]; MCT / buffer): ~6,560
concentration of PMF in the micelle phase (In vitro digestion model; after 3 min digestion): around 3 µM
concentration of PMF in the micelle phase (In vitro digestion model; after 120 min digestion): around 16 µM
SMILES: COc1ccc(-c2cc(=O)c3c(O)c(OC)c(OC)c(OC)c3o2)cc1 [PMF, 5-hydroxy-6,7,8,4'-tetramethoxy-flavone]
reported saturation level in pure water [3]: ≈ 0.9 µM
effect of polymer on aqueous solubility ([5]; polyethylene glycol (PEG)): ineffective at increasing solubility; also recorded: little effect
effect of polymer on aqueous solubility ([5]; β-cyclodextrin (CD)): ineffective at increasing solubility; also recorded: little effect
